Activity calls are given as the source filed them.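 Rule for the calls: active = residual nuclease activity at or below 52% of the solvent-only control; inactive = the rest.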
Biological target: RecBCD enzyme subunit RecC (Escherichia coli (strain K12)) + RecBCD enzyme subunit RecB (Escherichia coli (strain K12)) (UniProt P07648+P08394)
Assay: purified RecBCD nuclease inhibitors, late-stage follow-up, counter-screen for AddAB inhibitor project, biochemical, radioactivity readout, 50 µM single dose (AID 623922)
Settings: [3H] dsDNA nuclease, TCA-soluble radioactivity, at 50 µM, active compounds read low
Summary of the method: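 Material: purified Escherichia coli RecBCD helicase-nuclease enzyme / Amount: 4.5 nM RecBCD / Medium: pH 8.5, 10 mM MgCl2, 25 µM ATP / Reagent: [3H] T7 dsDNA, 6 µM nucleotides / Incubation: mixing on ice, 20 min reaction at 37 °C / Signal: acid-soluble radioactivity counts / Benchmarks: DMSO control and no-enzyme background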

Sequence of RecBCD enzyme subunit RecC (Escherichia coli (strain K12)) + RecBCD enzyme subunit RecB (Escherichia coli (strain K12)) (P07648 whole entry, looked up): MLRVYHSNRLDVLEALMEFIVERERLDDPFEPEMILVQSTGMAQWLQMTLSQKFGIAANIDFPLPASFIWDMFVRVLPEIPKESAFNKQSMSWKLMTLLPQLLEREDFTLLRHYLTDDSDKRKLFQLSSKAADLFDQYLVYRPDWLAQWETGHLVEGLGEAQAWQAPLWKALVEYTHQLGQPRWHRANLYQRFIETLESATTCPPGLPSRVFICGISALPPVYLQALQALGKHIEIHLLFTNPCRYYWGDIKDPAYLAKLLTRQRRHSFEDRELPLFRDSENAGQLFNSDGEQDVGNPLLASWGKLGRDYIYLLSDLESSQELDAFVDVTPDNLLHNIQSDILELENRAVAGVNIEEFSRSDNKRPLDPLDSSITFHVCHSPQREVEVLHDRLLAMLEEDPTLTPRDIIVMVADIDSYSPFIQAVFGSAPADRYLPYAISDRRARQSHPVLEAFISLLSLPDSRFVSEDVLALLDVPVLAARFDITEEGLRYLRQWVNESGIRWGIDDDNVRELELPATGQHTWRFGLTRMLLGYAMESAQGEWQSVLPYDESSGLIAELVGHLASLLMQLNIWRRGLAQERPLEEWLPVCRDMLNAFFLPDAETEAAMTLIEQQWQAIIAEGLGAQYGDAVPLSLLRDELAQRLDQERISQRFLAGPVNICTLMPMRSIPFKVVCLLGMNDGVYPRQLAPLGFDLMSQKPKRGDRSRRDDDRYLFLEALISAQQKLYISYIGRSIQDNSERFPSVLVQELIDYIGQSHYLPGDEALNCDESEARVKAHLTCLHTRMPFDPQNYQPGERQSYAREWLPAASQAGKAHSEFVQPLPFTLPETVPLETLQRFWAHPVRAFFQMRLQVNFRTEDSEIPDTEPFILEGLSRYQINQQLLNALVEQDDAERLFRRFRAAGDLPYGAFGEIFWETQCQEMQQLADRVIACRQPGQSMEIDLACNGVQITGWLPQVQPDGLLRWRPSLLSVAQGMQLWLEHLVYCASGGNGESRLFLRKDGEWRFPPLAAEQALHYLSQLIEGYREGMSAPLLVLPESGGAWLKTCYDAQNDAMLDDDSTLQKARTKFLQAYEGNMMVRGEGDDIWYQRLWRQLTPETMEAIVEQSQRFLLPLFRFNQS
Sequence of RecBCD enzyme subunit RecC (Escherichia coli (strain K12)) + RecBCD enzyme subunit RecB (Escherichia coli (strain K12)) (P08394 whole entry, looked up): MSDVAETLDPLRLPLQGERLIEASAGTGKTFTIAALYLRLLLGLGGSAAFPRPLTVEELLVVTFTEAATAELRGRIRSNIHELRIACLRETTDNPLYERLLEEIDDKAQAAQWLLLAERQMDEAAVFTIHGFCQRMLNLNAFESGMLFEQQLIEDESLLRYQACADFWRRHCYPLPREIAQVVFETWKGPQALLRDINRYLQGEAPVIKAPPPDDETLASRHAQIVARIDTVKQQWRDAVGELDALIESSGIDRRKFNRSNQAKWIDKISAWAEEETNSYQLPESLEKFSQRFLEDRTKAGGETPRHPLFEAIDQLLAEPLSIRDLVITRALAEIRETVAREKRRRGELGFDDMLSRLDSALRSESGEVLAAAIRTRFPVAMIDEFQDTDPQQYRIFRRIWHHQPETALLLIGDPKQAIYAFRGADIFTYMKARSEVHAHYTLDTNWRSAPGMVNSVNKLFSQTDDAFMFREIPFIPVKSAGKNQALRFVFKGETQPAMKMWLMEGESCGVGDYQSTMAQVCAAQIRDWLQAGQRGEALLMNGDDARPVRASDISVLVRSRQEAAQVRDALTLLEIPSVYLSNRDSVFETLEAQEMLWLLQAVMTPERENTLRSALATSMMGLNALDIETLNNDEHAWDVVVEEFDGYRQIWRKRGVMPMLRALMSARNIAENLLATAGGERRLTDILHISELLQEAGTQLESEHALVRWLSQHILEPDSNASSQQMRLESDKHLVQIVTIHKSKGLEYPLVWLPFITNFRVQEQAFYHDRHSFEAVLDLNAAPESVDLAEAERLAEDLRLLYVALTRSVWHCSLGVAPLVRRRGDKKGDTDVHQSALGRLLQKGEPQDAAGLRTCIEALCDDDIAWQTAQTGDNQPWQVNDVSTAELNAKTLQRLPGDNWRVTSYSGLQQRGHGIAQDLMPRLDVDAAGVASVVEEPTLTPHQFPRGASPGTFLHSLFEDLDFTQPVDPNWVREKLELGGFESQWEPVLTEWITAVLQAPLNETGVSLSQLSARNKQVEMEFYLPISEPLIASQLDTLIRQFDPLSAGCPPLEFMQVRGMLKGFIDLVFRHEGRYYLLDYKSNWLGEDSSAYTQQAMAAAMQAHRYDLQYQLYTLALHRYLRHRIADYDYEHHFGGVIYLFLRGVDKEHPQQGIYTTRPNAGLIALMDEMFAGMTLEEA

Row | SMILES | residual nuclease activity
1 | CCn1cc(C(=O)O)c(=O)c2cnc(N3CCNCC3)nc21 | 93% (inactive)
2 | CCn1cc(C(=O)O)c(=O)c2cnc(N3CCN(C(=S)NCc4ccccc4)CC3)nc21 | 45%
3 | CCn1cc(C(=O)O)c(=O)c2cnc(N3CCN(C(=S)NC4CC5CCC4C5)CC3)nc21 (configuration not stated) | 75% (inactive)
4 | CCn1cc(C(=O)O)c(=O)c2cnc(N3CCN(C(=O)Nc4ccccc4)CC3)nc21 | 91% (inactive)
5 | CCn1cc(C(=O)O)c(=O)c2cnc(N3CCN(C(=S)Nc4ccccc4C(F)(F)F)CC3)nc21 | 43%
6 | CCn1cc(C(=O)O)c(=O)c2cnc(N3CCN(C(=S)NC(C)c4ccccc4)CC3)nc21 (configuration not stated) | 27%
7 | CCn1cc(C(=O)O)c(=O)c2cnc(N3CCN(C(=S)NC(=O)c4cccc(C)c4)CC3)nc21 | 47%

Next, values leading:

Row | residual nuclease activity | SMILES
8 | 50% | CCn1cc(C(=O)O)c(=O)c2cnc(N3CCN(C(=S)Nc4ccc(Cl)cc4)CC3)nc21
9 | 8% | CCn1cc(C(=O)O)c(=O)c2cnc(N3CCN(C(=S)Nc4cccc(C(F)(F)F)c4)CC3)nc21
10 | 51% | CCn1cc(C(=O)O)c(=O)c2cnc(N3CCN(C(=S)Nc4ccc(F)cc4)CC3)nc21
11 | 68% (inactive) | CCn1cc(C(=O)O)c(=O)c2cnc(N3CCN(C(=S)Nc4ccccc4)CC3)nc21
12 | 46% | CCn1cc(C(=O)O)c(=O)c2cnc(N3CCN(C(=S)Nc4ccc5c(c4)OCO5)CC3)nc21
